Calls of active or inactive are those of the source. The rule behind the calls is not given here.
Legend:
[1] = system: MCF7; assay: Antiproliferative activity against human MCF7 cells; format: functional, cell-based
Outline: (§1)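 Breast cancer lines used were SKBr3 (estrogen receptor negative, Her2 overexpressing) and MCF-7 (estrogen receptor positive). Values are mean ± standard deviation from at least two separate experiments, each performed in triplicate.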

[2] = Antiproliferative activity against human SKBR3 cells; format: functional, cell-based; details: SK-BR-3; outline: as §1
[3] = target: T1, Heat shock protein HSP90 (Homo sapiens) (UniProt P07900+P08238); assay: Inhibition of HSP90 in human MCF7 cells assessed as induction of Raf1 protein degradation at 0.2 to 10 uM incubated for 24 hrs by Western blotting method; format: cell-based
[4] = system: MCF7; assay: Effect on actin protein expression in human MCF7 cells at 0.2 to 10 uM incubated for 24 hrs by Western blotting method; format: cell-based; details: mcf7, 24 h
[5] = target: T1, Heat shock protein HSP90 (Homo sapiens); assay: Inhibition of HSP90 in human MCF7 cells assessed as induction of Akt protein degradation at 0.5 times antiproliferative IC50 level incubated for 24 hrs by Western blotting method; format: cell-based
[6] = target: T1, Heat shock protein HSP90 (Homo sapiens); assay: Inhibition of HSP90 in human MCF7 cells assessed as induction of Raf1 protein degradation at 0.5 times antiproliferative IC50 level incubated for 24 hrs by Western blotting method; format: cell-based
[7] = target: T1, Heat shock protein HSP90 (Homo sapiens); assay: Inhibition of HSP90 in human MCF7 cells assessed as induction of Her2 protein degradation at 5 times antiproliferative IC50 level incubated for 24 hrs by Western blotting method; format: cell-based
[8] = system: MCF7; assay: Effect on HSP90 protein expression in human MCF7 cells at 0.2 to 10 uM incubated for 24 hrs by Western blotting method; format: cell-based; details: mcf7, 24 h
[9] = target: T1, Heat shock protein HSP90 (Homo sapiens); assay: Inhibition of HSP90 in human MCF7 cells assessed as induction of Her2 protein degradation at 0.2 to 10 uM incubated for 24 hrs by Western blotting method; format: cell-based
[10] = target: T1, Heat shock protein HSP90 (Homo sapiens); assay: Inhibition of HSP90 in human MCF7 cells assessed as induction of Akt protein degradation at 5 times antiproliferative IC50 level incubated for 24 hrs by Western blotting method; format: cell-based
[11] = target: T1, Heat shock protein HSP90 (Homo sapiens); assay: Inhibition of HSP90 in human MCF7 cells assessed as induction of Raf1 protein degradation at 5 times antiproliferative IC50 level incubated for 24 hrs by Western blotting method; format: cell-based
[12] = target: T1, Heat shock protein HSP90 (Homo sapiens); assay: Inhibition of HSP90 in human MCF7 cells assessed as induction of Akt protein degradation at 0.2 to 10 uM incubated for 24 hrs by Western blotting method; format: cell-based
[13] = target: T1, Heat shock protein HSP90 (Homo sapiens); assay: Inhibition of HSP90 in human MCF7 cells assessed as induction of Her2 protein degradation at 0.5 times antiproliferative IC50 level incubated for 24 hrs by Western blotting method; format: cell-based

| Compound | IC50 [1] | IC50 [2] | also measured |
| --- | --- | --- | --- |
| COc1cccc(-c2cc(C(=O)Nc3cc4ccc5c(c4oc3=O)NC(=O)C(CCN3CCN(C)CC3)O5)ccc2OC)c1 (stereo unspecified) | 5.68 µM | 4.1 µM | – |
| COc1cccc(-c2cc(C(=O)Nc3cc4ccc5c(c4oc3=O)NC(=O)C(CCNC3CC4CCC3C4)O5)ccc2OC)c1 (stereo unspecified) | 1.22 µM | 0.68 µM | – |
| COc1cccc(-c2cc(C(=O)Nc3cc4ccc5c(c4oc3=O)NC(=O)C(CCNC3CCCCC3)O5)ccc2OC)c1 (stereo unspecified) | 1.16 µM | 0.78 µM | – |
| COc1ccc(CC2Oc3ccc4cc(NC(=O)c5ccc(OC)c(-c6cccc(OC)c6)c5)c(=O)oc4c3NC2=O)cc1 (stereo unspecified) | 6.12 µM | 8.37 µM | – |
| COc1cccc(-c2cc(C(=O)Nc3cc4ccc5c(c4oc3=O)NC(=O)C(CCCCN3CCCC3)O5)ccc2OC)c1 (stereo unspecified) | 1.53 µM | 2.5 µM | – |
| COc1cccc(-c2cc(C(=O)Nc3cc4ccc5c(c4oc3=O)NC(=O)C(CCN3CCCCC3)O5)ccc2OC)c1 (stereo unspecified) | 1.04 µM | 1.03 µM | – |
| COc1cccc(-c2cc(C(=O)Nc3cc4ccc5c(c4oc3=O)NC(=O)C(CCN3CCOCC3)O5)ccc2OC)c1 (stereo unspecified) | 7.44 µM | 6.66 µM | – |
| COc1cccc(-c2cc(C(=O)Nc3cc4cc(OC)c(OC(C)=O)c(C)c4oc3=O)ccc2OC)c1 | – | 6 µM | – |
| COc1cccc(-c2cc(C(=O)Nc3cc4ccc(O[C@H]5OC(C)(C)[C@@H](OC)[C@H](O)[C@@H]5O)c(OC)c4oc3=O)ccc2OC)c1 | 9 µM | 13.9 µM | – |
| COc1cccc(-c2cc(C(=O)Nc3cc4ccc5c(c4oc3=O)NC(=O)C(c3ccccc3)O5)ccc2OC)c1 (stereo unspecified) | > 50 µM | 48.2 µM | – |
| COc1cccc(-c2cc(C(=O)Nc3cc4ccc5c(c4oc3=O)NC(=O)C(C(=O)N3CCCC3)O5)ccc2OC)c1 (stereo unspecified) | > 50 µM | > 50 µM | – |
| COc1cccc(-c2cc(C(=O)Nc3cc4ccc5c(c4oc3=O)NC(=O)C(CCN(C)C)O5)ccc2OC)c1 (stereo unspecified) | 11.4 µM | 8.06 µM | – |
| COc1cccc(-c2cc(C(=O)Nc3cc4ccc5c(c4oc3=O)NC(=O)C(CN3CCN(C(=O)OC(C)(C)C)CC3)O5)ccc2OC)c1 (stereo unspecified) | > 50 µM | > 50 µM | – |
| COc1cccc(-c2cc(C(=O)Nc3cc4ccc5c(c4oc3=O)NC(=O)C(Cc3ccc(C)cc3)O5)ccc2OC)c1 (stereo unspecified) | > 50 µM | > 50 µM | – |
| COc1cccc(-c2cc(C(=O)Nc3cc4ccc5c(c4oc3=O)NC(=O)C(CCCN3CCCCC3)O5)ccc2OC)c1 (stereo unspecified) | 0.85 µM | 0.78 µM | inhibition [3]: Dose-dependent effect; Activity [4]: Non-toxic; inhibition [5]: Active; inhibition [6]: Active; inhibition [7]: Active; Activity [8]: Non-toxic; inhibition [9]: Dose-dependent effect; inhibition [10]: Active; inhibition [11]: Active; inhibition [12]: Dose-dependent effect; inhibition [13]: Active |
| COc1cccc(-c2cc(C(=O)Nc3cc4ccc5c(c4oc3=O)NC(=O)C(C(N)=O)O5)ccc2OC)c1 (stereo unspecified) | 33.4 µM | > 50 µM | – |
| COc1cccc(-c2cc(C(=O)Nc3cc4ccc5c(c4oc3=O)NC(=O)C(CCN3CCNCC3)O5)ccc2OC)c1 (stereo unspecified) | 7.63 µM | 5.44 µM | – |
| COc1cccc(-c2cc(C(=O)Nc3cc4ccc5c(c4oc3=O)NC(=O)C(CCCNC3CCCCC3)O5)ccc2OC)c1 (stereo unspecified) | 0.35 µM | 0.2 µM | inhibition [5]: Active; inhibition [6]: Active; inhibition [7]: Active; inhibition [10]: Active; inhibition [11]: Active; inhibition [13]: Active |
| COc1cccc(-c2cc(C(=O)Nc3cc4ccc5c(c4oc3=O)NC(=O)C(CN3CCCC3)O5)ccc2OC)c1 (stereo unspecified) | 22.9 µM | 15 µM | – |
| COc1cccc(-c2cc(C(=O)Nc3cc4ccc5c(c4oc3=O)NC(=O)C(CCCN[C@]34CC6CC(C[C@@H](C6)C3)C4)O5)ccc2OC)c1 (stereo partly specified) | 0.72 µM | 0.62 µM | inhibition [5]: Active; inhibition [6]: Active; inhibition [7]: Active; inhibition [10]: Active; inhibition [11]: Active; inhibition [13]: Active |
| COc1cccc(-c2cc(C(=O)Nc3cc4ccc5c(c4oc3=O)NC(=O)C(CCCN3CCCC3)O5)ccc2OC)c1 (stereo unspecified) | 1.49 µM | 1.02 µM | – |
| COc1cccc(-c2cc(C(=O)Nc3cc4ccc(OCCN(C)C)c(OC)c4oc3=O)ccc2OC)c1 | – | 2 µM | – |
| COc1cccc(-c2cc(C(=O)Nc3cc4ccc5c(c4oc3=O)NC(=O)C(CCNC34C[C@H]6C[C@@H](C3)C[C@@H](C4)C6)O5)ccc2OC)c1 (stereo partly specified) | 1.09 µM | 0.88 µM | – |
| COc1cccc(-c2cc(C(=O)Nc3cc4ccc5c(c4oc3=O)NC(=O)C(CCCNC3CC4CCC3C4)O5)ccc2OC)c1 (stereo unspecified) | 1.34 µM | 1.26 µM | – |
| COc1cccc(-c2cc(C(=O)Nc3cc4ccc5c(c4oc3=O)NC(=O)C(Cc3ccccc3)O5)ccc2OC)c1 (stereo unspecified) | 22.1 µM | 21.5 µM | – |
| COc1cccc(-c2cc(C(=O)Nc3cc4ccc5c(c4oc3=O)NC(=O)C(CN3CCNCC3)O5)ccc2OC)c1 (stereo unspecified) | 5.27 µM | 5.78 µM | – |
| COc1cccc(-c2cc(C(=O)Nc3cc4ccc5c(c4oc3=O)NC(=O)C(CCCN3CCN(C)CC3)O5)ccc2OC)c1 (stereo unspecified) | 2.43 µM | 1.76 µM | – |
| COc1cccc(-c2cc(C(=O)Nc3cc4ccc5c(c4oc3=O)NC(=O)C(CCN3CCCC3)O5)ccc2OC)c1 (stereo unspecified) | 5.2 µM | 3.49 µM | – |
| COc1cccc(-c2cc(C(=O)Nc3cc4ccc5c(c4oc3=O)NC(=O)C(Cc3ccc(Cl)cc3)O5)ccc2OC)c1 (stereo unspecified) | > 50 µM | > 50 µM | – |
| COc1cccc(-c2cc(C(=O)Nc3cc4ccc5c(c4oc3=O)NC(=O)C(CCCN3CCNCC3)O5)ccc2OC)c1 (stereo unspecified) | 12.8 µM | 9.08 µM | – |

— ChEMBL document CHEMBL3421593, “Design, synthesis, and biological evaluation of ring-constrained novobiocin analogues as hsp90 C-terminal inhibitors” (ACS Med Chem Lett, 2015)
